Results as given in ChEMBL document CHEMBL3774376, “Synthesis, and anticonvulsant activity of new amides derived from 3-methyl- or 3-ethyl-3-methyl-2,5-dioxo-pyrrolidin-1-yl-acetic acids” (Bioorg Med Chem, 2016).
The source made the active and inactive calls. The calls are words filed in the database; no cut-off is given here.

Assays:
Mus musculus [1] = assay: Neurotoxicity in CD1 albino mouse assessed as acute motor impairment at 300 mg/kg, ip measured after 0.5 hrs by rotarod test; format: toxicity, organism-based; conditions: in vivo
Procedure, shortened: (§1)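 Male CD-1 mice given 30, 100 or 300 mg/kg ip in 0.5% methylcellulose, tested at 0.5 and 4 h. Motor impairment was scored as failure to keep balance for at least 1 min on a rod rotating at 10 rpm. Minimum dose causing impairment reported.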

Mus musculus [2] = assay: Neurotoxicity in CD1 albino mouse assessed as acute motor impairment at 300 mg/kg, ip after 4 hrs by rotarod test; format: toxicity, organism-based; conditions: in vivo; procedure, shortened: as §1
Mus musculus [3] = assay: Anticonvulsant activity in CD1 albino mouse assessed as protection against maximal electroshock-induced seizures at 300 mg/kg, ip after 0.5 hrs; format: functional, organism-based
Mus musculus [4] = assay: Anticonvulsant activity in CD1 albino mouse assessed as protection against maximal electroshock-induced seizures at 300 mg/kg, ip after 4 hrs; format: functional, organism-based
Mus musculus [5] = assay: Anticonvulsant activity in CD1 albino mouse assessed as protection against subcutaneous pentylenetetrazole-induced seizures at 300 mg/kg, ip after 0.5 hrs; format: functional, organism-based
Procedure, shortened: (§2)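 Male CD-1 mice (16-26 g), compounds ip in 0.5% methylcellulose/water at 30, 100 or 300 mg/kg, 3-4 per group. At 0.5 or 4 h, pentylenetetrazole 85 mg/kg was injected sc. Protection was absence of clonic convulsions (at least 5 s) over a 30 min observation. Minimum active dose recorded.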

Mus musculus [6] = assay: Anticonvulsant activity in CD1 albino mouse assessed as protection against subcutaneous pentylenetetrazole-induced seizures at 300 mg/kg, ip after 4 hrs; format: functional, organism-based; procedure, shortened: as §2
Mus musculus [7] = assay: Neurotoxicity in CD1 albino mouse assessed as acute motor impairment at 100 to 300 mg/kg, ip after 0.5 hrs by rotarod test; format: toxicity, organism-based; conditions: in vivo; procedure, shortened: as §1
Mus musculus [8] = assay: Anticonvulsant activity in CD1 mouse assessed as protection against 32 mA-current- for 3 secs induced seizure at 100 mg/kg, ip after 0.5 hrs by 6Hz psychomotor seizure test; format: functional
Procedure, shortened: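 Male CD-1 mice given 100 mg/kg ip in 0.5% methylcellulose, four per time point. Corneal stimulation at 32 mA, 0.2 ms monopolar rectangular pulses at 6 Hz for 3 s, from a constant-current device. A mouse was protected if it resumed normal exploratory behavior within 10 s. Reported as number protected over number tested.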

Mus musculus [9] = assay: Anticonvulsant activity in ip dosed CD1 albino mouse assessed as time to peak effect; format: functional
Procedure, shortened: (§3)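 Quantitation in male CD-1 mice dosed ip at the previously estimated time of peak effect. Seizures were induced by MES or by sc pentylenetetrazole 85 mg/kg; rotarod at 10 rpm assessed motor impairment. Groups of six, at least three doses giving 10-90% effect.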

[10] = Neurotoxicity in ip dosed CD1 albino mouse assessed as acute motor impairment by rotarod test; format: toxicity, organism-based; conditions: in vivo; procedure, shortened: as §3
Mus musculus [11] = species on record: Mus musculus; assay: Protection index, ratio of TD50 for CD1 albino mouse to ED50 for protection against maximal electroshock-induced seizures in CD1 albino mouse; procedure, shortened: as §3
Mus musculus [12] = assay: Anticonvulsant activity in ip dosed CD1 albino mouse assessed as protection against 32 mA-current- for 3 secs induced seizure by 6Hz psychomotor seizure test; format: functional
Procedure, shortened: (§4)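 6-Hz corneal stimulation at 32 mA (6 Hz, 3 s) in male CD-1 mice dosed ip. Groups of six received several doses until at least three points fell between 10 and 90% protection. […] PI = TD50/ED50 (rotarod).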

Mus musculus [13] = species on record: Mus musculus; assay: Protection index, ratio of TD50 for CD1 albino mouse to ED50 for protection against 32 mA-current- for 3 secs induced seizure in CD1 albino mouse by 6Hz psychomotor seizure test; procedure, shortened: as §4
Mus musculus [14] = assay: Anticonvulsant activity in ip dosed CD1 albino mouse assessed as time to peak effect by 6Hz psychomotor seizure test; format: functional; procedure, shortened: as §4
Mus musculus [15] = assay: Anticonvulsant activity in ip dosed CD1 albino mouse assessed as protection against maximal electroshock-induced seizures; format: functional
Mus musculus [16] = assay: Anticonvulsant activity in CD1 albino mouse assessed as protection against maximal electroshock-induced seizures at 100 to 300 mg/kg, ip after 0.5 hrs; format: functional; conditions: read-out: MED
Mus musculus [17] = assay: Local anesthetic activity in CD1 albino mouse assessed prolongation of time reaction at 2 % concentration after 20 secs by tail immersion test relative to vehicle control; format: functional
Procedure, shortened: (§5)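 Compound at 1 or 2% in 0.5% methylcellulose, injected sc (0.2 ml) about 1 cm from the tail root of male CD-1 mice. After 15 min, the distal 3 cm of the tail was immersed in 50 ± 0.5 °C water and withdrawal time measured, cut off at 20 s. n=8; mean ± SEM; % prolongation relative to vehicle.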

Mus musculus [18] = assay: Local anesthetic activity in CD1 albino mouse assessed prolongation of time reaction at 1 % concentration after 20 secs by tail immersion test relative to vehicle control; format: functional; procedure, shortened: as §5
Mus musculus [19] = assay: Anticonvulsant activity in ip dosed CD1 albino mouse assessed as protection against subcutaneous pentylenetetrazole-induced seizures; format: functional; procedure, shortened: as §3
Mus musculus [20] = assay: Protection index, ratio of TD50 for CD1 albino mouse to ED50 for protection against subcutaneous pentylenetetrazole-induced seizures in CD1 albino mouse; procedure, shortened: as §3
Mus musculus [21] = assay: Anticonvulsant activity in CD1 albino mouse assessed as protection against subcutaneous pentylenetetrazole-induced seizures at 100 to 300 mg/kg, ip after 0.5 hrs; format: functional; conditions: CD1, 0.5 h, read-out: MED; procedure, shortened: as §2
Mus musculus [22] = assay: Anticonvulsant activity in CD1 albino mouse assessed as protection against subcutaneous pentylenetetrazole-induced seizures at 100 to 300 mg/kg, ip after 4 hrs; format: functional; conditions: CD1, 4 h, read-out: MED; procedure, shortened: as §2
Mus musculus [23] = assay: Neurotoxicity in CD1 albino mouse assessed as acute motor impairment at 100 to 300 mg/kg, ip after 4 hrs by rotarod test; format: toxicity, organism-based; conditions: in vivo; procedure, shortened: as §1
Mus musculus [24] = assay: Anticonvulsant activity in CD1 albino mouse assessed as protection against maximal electroshock-induced seizures at 100 to 300 mg/kg, ip after 4 hrs; format: functional; conditions: read-out: MED
Rattus norvegicus = species on record: Rattus norvegicus; assay: Displacement of [3H]BTX from voltage-sensitive Na+ channel site 2 in rat cerebral cortex synaptoneurosomes at 100 uM after 60 mins by liquid scintillation spectroscopic analysis; format: tissue-based
Procedure, shortened: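 Cerebral cortex synaptoneurosomes from rat, tested at 100 µM for inhibition of specific [3H]BTX binding to the voltage-sensitive Na+ channel site 2. Reported as % inhibition of control specific binding; run commercially.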

Compound | Activity (Mus musculus [1]) | Activity (Mus musculus [2]) | Activity (Mus musculus [3]) | Activity (Mus musculus [4]) | Activity (Mus musculus [5]) | Activity (Mus musculus [6]) | MTC (Mus musculus [7]) [mg/kg] | Time (Mus musculus [9]) [h] | TD50 [10] [mg/kg] | minimal effective dose (Mus musculus [16]) [mg/kg] | minimal effective dose (Mus musculus [21]) [mg/kg] | further results
CCC1(C)CC(=O)N(CC(=O)N2CCN(c3ccccc3F)CC2)C1=O (centres undefined) | Non-toxic | Non-toxic | inactive | inactive | inactive | inactive |  |  |  |  |  | 
CCC1(C)CC(=O)N(CC(=O)N2CCN(c3ccccc3Cl)CC2)C1=O (centres undefined) |  | Non-toxic |  | inactive | inactive | inactive | 300 | 0.5 | 132 | 100 |  | Activity (Mus musculus [8]): 100%; Ratio TD50/ED50 (Mus musculus [11]): 1.08; ED50 (Mus musculus [12]): 73.3 mg/kg; Ratio TD50/ED50 (Mus musculus [13]): 1.8; Time (Mus musculus [14]): 0.5 h; ED50 (Mus musculus [15]): 122 mg/kg
Cc1cccc(C)c1NC(=O)C1CCCCN1C (centres undefined) [MEPIVACAINE] |  |  |  |  |  |  |  |  |  |  |  | Activity (Mus musculus [17]): 116.67%; Activity (Mus musculus [18]): 94.63%
CCC1(C)CC(=O)N(CC(=O)N2CCN(c3cccc(Cl)c3)CC2)C1=O (centres undefined) | Non-toxic | Non-toxic | inactive | inactive | inactive | inactive |  |  |  |  |  | 
CCC1(C)CC(=O)N(CC(=O)N2CCN(c3ccccc3)CC2)C1=O (centres undefined) | Non-toxic | Non-toxic | inactive | inactive | inactive | inactive |  |  |  |  |  | 
CC1CC(=O)N(CC(=O)N2CCN(c3cccc(Cl)c3Cl)CC2)C1=O (centres undefined) | Non-toxic | Non-toxic | inactive | inactive |  |  |  | 1 | 343 |  | 100 | ED50 (Mus musculus [19]): 74.7 mg/kg; Ratio TD50/ED50 (Mus musculus [20]): 4.6; minimal effective dose (Mus musculus [22]): 100 mg/kg
Cc1ccccc1N1CCN(C(=O)CN2C(=O)CC(C)C2=O)CC1 (centres undefined) |  | Non-toxic |  | inactive |  | inactive | 300 |  |  | 300 | 100 | 
CC1CC(=O)N(CC(=O)N2CCN(c3cccc(C(F)(F)F)c3)CC2)C1=O (centres undefined) |  |  |  |  |  | inactive | 300 |  |  | 100 | 300 | MTC (Mus musculus [23]): 300 mg/kg; minimal effective dose (Mus musculus [24]): 100 mg/kg
O=C1NC(=O)C(c2ccccc2)(c2ccccc2)N1 [PHENYTOIN] |  |  |  |  | inactive | inactive | 100 | 1 | 56.9 | 30 |  | MTC (Mus musculus [23]): 100 mg/kg; Ratio TD50/ED50 (Mus musculus [11]): 8.56; Activity (Mus musculus [17]): 84%; Activity (Mus musculus [18]): 18%; inhibition (Rattus norvegicus): 53.9%; minimal effective dose (Mus musculus [24]): 30 mg/kg
CCC1(C)CC(=O)N(CC(=O)N2CCN(c3cccc(C)c3)CC2)C1=O (centres undefined) | Non-toxic | Non-toxic | inactive | inactive | inactive | inactive |  |  |  |  |  | 
